Results as given in ChEMBL document CHEMBL1128292, “Discovery of a novel series of orally active non-peptide endothelin-A (ETA) receptor-selective antagonists” (J Med Chem, 1995).

How the values were obtained:
[1] = molecular target: T1, Endothelin receptor type B (Homo sapiens, UniProt P24530); assay: Tested for antagonistic activity against Endothelin B receptor in the humans (CHO expressed).; type: functional
T1 sequence (P24530 whole entry): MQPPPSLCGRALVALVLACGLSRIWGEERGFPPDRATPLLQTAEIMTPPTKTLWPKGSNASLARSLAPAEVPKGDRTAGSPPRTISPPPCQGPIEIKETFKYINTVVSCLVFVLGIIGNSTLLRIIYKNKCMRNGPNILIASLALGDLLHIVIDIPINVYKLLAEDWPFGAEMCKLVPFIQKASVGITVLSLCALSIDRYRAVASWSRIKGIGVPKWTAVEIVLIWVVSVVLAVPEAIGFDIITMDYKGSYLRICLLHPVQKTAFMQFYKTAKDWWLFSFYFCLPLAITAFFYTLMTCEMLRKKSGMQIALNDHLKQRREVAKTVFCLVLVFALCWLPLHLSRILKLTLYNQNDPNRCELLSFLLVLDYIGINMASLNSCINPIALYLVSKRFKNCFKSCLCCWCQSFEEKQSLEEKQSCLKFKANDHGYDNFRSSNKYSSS
Procedure, shortened: (§1)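 Membranes from cultured CHO-K1 cells expressing cloned human ETB receptor, incubated with [125I]ET-3 alone or with increasing unlabelled ligand concentrations, 37 °C, 2 h. Filtration separated bound from free ligand; gamma counting. Nonspecific binding measured with 100 nM unlabelled ET-3. One-site nonlinear least-squares fit of specific binding. IC50 from single competition experiments, triplicate points.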

[2] = molecular target: T2, Endothelin receptor type B (Rattus norvegicus, UniProt P21451); assay: Tested for antagonistic activity against Endothelin B receptor in the rat cerebellum.; type: functional, tissue-based
T2 sequence (P21451 whole entry): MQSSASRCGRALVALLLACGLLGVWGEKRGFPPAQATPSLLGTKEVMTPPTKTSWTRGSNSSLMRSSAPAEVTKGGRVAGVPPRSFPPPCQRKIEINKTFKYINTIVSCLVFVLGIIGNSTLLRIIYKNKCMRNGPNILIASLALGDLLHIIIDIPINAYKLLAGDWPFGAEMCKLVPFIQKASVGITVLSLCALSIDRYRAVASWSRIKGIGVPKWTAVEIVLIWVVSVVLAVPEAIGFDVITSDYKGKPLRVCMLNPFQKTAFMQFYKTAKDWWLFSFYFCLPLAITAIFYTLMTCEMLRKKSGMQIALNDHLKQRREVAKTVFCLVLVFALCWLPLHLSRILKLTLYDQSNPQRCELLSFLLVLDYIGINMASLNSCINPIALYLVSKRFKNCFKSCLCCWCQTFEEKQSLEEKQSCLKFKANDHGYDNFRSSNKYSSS

[3] = molecular target: T3, Endothelin-1 receptor (Homo sapiens, UniProt P25101); assay: Antagonistic activity against human Endothelin A receptor expressed in LtK; type: functional
T3 sequence (P25101 whole entry): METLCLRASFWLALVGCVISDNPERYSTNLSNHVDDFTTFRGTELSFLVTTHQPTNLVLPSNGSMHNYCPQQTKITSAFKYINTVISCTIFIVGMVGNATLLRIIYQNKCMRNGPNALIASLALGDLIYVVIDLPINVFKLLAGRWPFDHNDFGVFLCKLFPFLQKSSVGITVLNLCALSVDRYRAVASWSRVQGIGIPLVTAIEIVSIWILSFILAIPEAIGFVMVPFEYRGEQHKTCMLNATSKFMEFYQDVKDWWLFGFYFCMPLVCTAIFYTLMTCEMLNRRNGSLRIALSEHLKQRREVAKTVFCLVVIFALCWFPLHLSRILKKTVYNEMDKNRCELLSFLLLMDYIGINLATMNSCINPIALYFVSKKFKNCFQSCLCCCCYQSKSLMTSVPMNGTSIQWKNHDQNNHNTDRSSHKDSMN

[4] = molecular target: T1, Endothelin receptor type B; assay: Tested for antagonistic activity against Endothelin B receptor in human (CHO expressed).; type: functional; procedure, shortened: as §1

| SMILES | IC50 [1] [nM] | IC50 [2] [nM] | IC50 [3] [nM] | IC50 [4] [nM] |
| --- | --- | --- | --- | --- |
| COc1ccc(CC2=C(c3ccc(Cl)cc3)C(=O)OC2(O)c2ccc(OC)cc2)cc1 (stereo unspecified) | > 2500 |  |  |  |
| COc1ccc(CC2=C(c3ccc(OC)cc3)C(=O)OC2(O)c2ccc(OC)cc2)cc1 (stereo unspecified) | > 2500 |  |  |  |
| COc1ccc(C2(O)OC(=O)C(c3ccc4c(c3)OCO4)=C2Cc2ccccc2)cc1 (stereo unspecified) [PD-155080] |  | 500 |  | 4550 |
| COc1ccc(CC2=C(c3ccc(Cl)c(Cl)c3)C(=O)OC2(O)c2ccc(OC)cc2)cc1 (stereo unspecified) | > 2500 |  | 170 |  |
| O=C1OC(O)(c2ccccc2)C(Cc2ccccc2)=C1c1ccc2c(c1)OCO2 (stereo unspecified) |  | 22000 |  | 30000 |
| O=C1OC(O)(c2ccc(Cl)c(Cl)c2)C(Cc2ccccc2)=C1c1ccc2c(c1)OCO2 (stereo unspecified) | > 25000 |  |  |  |
| COc1ccc(CC2=C(c3ccc(C)cc3)C(=O)OC2(O)c2ccc(OC)cc2)cc1 (stereo unspecified) | > 2700 |  |  |  |
| Cc1ccc(C2(O)OC(=O)C(c3ccc4c(c3)OCO4)=C2Cc2ccccc2)cc1 (stereo unspecified) |  | 4500 |  | > 25000 |

Results, then the compound that gave them:

| IC50 [1] [nM] | IC50 [2] [nM] | IC50 [3] [nM] | IC50 [4] [nM] | SMILES |
| --- | --- | --- | --- | --- |
| > 2500 |  |  |  | COc1ccc(CC2=C(c3ccccc3)C(=O)OC2(O)c2ccc(OC)cc2)cc1 (stereo unspecified) |
| > 2500 |  |  |  | COc1ccc(C2(O)OC(=O)C(c3ccc4c(c3)OCO4)=C2Cc2ccc(Cl)cc2)cc1 (stereo unspecified) |
| 390 | 4500 | 51 |  | COc1ccc(C2(O)OC(=O)C(c3ccc4c(c3)OCO4)=C2Cc2ccc(C)cc2)cc1 (stereo unspecified) |
| 27000 | 5200 |  |  | O=C1OC(O)(c2ccc(Cl)cc2)C(Cc2ccccc2)=C1c1ccc2c(c1)OCO2 (stereo unspecified) |
| 1750 |  | 12 |  | COc1ccc(C2(O)OC(=O)C(c3ccc4c(c3)OCO4)=C2Cc2ccccc2)cc1C (stereo unspecified) |
| 417 |  | 0.31 |  | COc1ccc(C(=O)/C(Cc2cc(OC)c(OC)c(OC)c2)=C(\C(=O)O)c2ccc3c(c2)OCO3)cc1 [PD-156707 SODIUM] |
| 1550 |  |  |  | COc1ccc(CC2=C(c3ccc4c(c3)OCO4)C(=O)OC2(O)c2ccc(OC)cc2)cc1 (stereo unspecified) |
| 1140 |  | 2.4 |  | COc1ccc(C2(O)OC(=O)C(c3ccc4c(c3)OCO4)=C2Cc2ccc(OC)c(C)c2)cc1 (stereo unspecified) |
